Measurements taken from ChEMBL document CHEMBL5247578, “Effective synthesis of benzimidazoles-imidazo[1,2-a]pyrazine conjugates: A comparative study of mono-and bis-benzimidazoles for antitumor activity” (Eur J Med Chem, 2019).

Legend:
[1] = n-Octanol/phosphate buffer partition coefficient, logP of the compound at pH 7.4 incubated for 85 mins by shake-flask method; format: physicochemical
How it was run: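 Octanol–water partition by shake-flask: n-octanol with 0.15 M phosphate buffer pH 7.4 at 10:1 volumes. Buffer-phase absorbance read before mixing, then shaken 50 min and centrifuged at 2500 rpm for 35 min. Buffer absorbance read again; P = (Ai−Af)/Af × Vw/Vo.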

[2] = tested on: Hs-578T; experiment: Antiproliferative activity against human Hs-578T cells assessed as cell growth inhibition at 10 uM incubated for 48 hrs by sulforhodamine B assay relative to control; format: functional
How it was run: (§1)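 NCI-60 single-dose screen at 10^-5 M. Cells grown in RPMI 1640 with 5% FBS and 2 mM L-glutamine, plated at 5,000–40,000 cells/well, and preincubated 24 h. Drug (DMSO stock) added and incubated 48 h at 37 °C, 5% CO2. Adherent cells fixed with cold TCA, stained with 0.4% SRB in 1% acetic acid, dye solubilized in 10 mM trizma base, A515 read. Percent growth taken against time-zero and untreated control.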

[3] = tested on: MDA-MB-231; experiment: Antiproliferative activity against human MDA-MB-231 cells assessed as cell growth inhibition at 10 uM incubated for 48 hrs by sulforhodamine B assay relative to control; format: functional; how it was run: as §1
[4] = tested on: MCF7; experiment: Antiproliferative activity against human MCF7 cells assessed as cell growth inhibition at 10 uM incubated for 48 hrs by sulforhodamine B assay relative to control; format: functional; how it was run: as §1
[5] = tested on: PC-3; experiment: Antiproliferative activity against human PC-3 cells assessed as cell growth inhibition at 10 uM incubated for 48 hrs by sulforhodamine B assay relative to control; format: functional; how it was run: as §1
[6] = tested on: UO-31; experiment: Antiproliferative activity against human UO-31 cells assessed as cell growth inhibition at 10 uM incubated for 48 hrs by sulforhodamine B assay relative to control; format: functional; how it was run: as §1
[7] = tested on: SN12C; experiment: Antiproliferative activity against human SN12C cells assessed as cell growth inhibition at 10 uM incubated for 48 hrs by sulforhodamine B assay relative to control; format: functional; how it was run: as §1
[8] = tested on: ACHN; experiment: Antiproliferative activity against human ACHN cells assessed as cell growth inhibition at 10 uM incubated for 48 hrs by sulforhodamine B assay relative to control; format: functional
How it was run: (§2)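 Single-dose NCI-60 prescreen at 10^-5 M. Cells in RPMI 1640 with 5% FBS and 2 mM L-glutamine, seeded 5,000–40,000 cells/well with 24 h preincubation, then drug exposure for 48 h at 37 °C under 5% CO2. Growth read by SRB staining of TCA-fixed cells at 515 nm against time-zero and untreated controls. Negative growth values denote cell kill.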

[9] = tested on: 786-0; experiment: Antiproliferative activity against human 786-0 cells assessed as cell growth inhibition at 10 uM incubated for 48 hrs by sulforhodamine B assay relative to control; format: functional; how it was run: as §2
[10] = tested on: NCI/ADR-RES; experiment: Antiproliferative activity against human NCI/ADR-RES cells assessed as cell growth inhibition at 10 uM incubated for 48 hrs by sulforhodamine B assay relative to control; format: functional; how it was run: as §1
[11] = tested on: OVCAR-3; experiment: Antiproliferative activity against human OVCAR-3 cells assessed as cell growth inhibition at 10 uM incubated for 48 hrs by sulforhodamine B assay relative to control; format: functional; how it was run: as §1
[12] = tested on: IGROV-1; experiment: Antiproliferative activity against human IGROV-1 cells assessed as cell growth inhibition at 10 uM incubated for 48 hrs by sulforhodamine B assay relative to control; format: functional; how it was run: as §1
[13] = tested on: SK-MEL-5; experiment: Antiproliferative activity against human SK-MEL-5 cells assessed as cell growth inhibition at 10 uM incubated for 48 hrs by sulforhodamine B assay relative to control; format: functional; how it was run: as §1
[14] = tested on: SK-MEL-2; experiment: Antiproliferative activity against human SK-MEL-2 cells assessed as cell growth inhibition at 10 uM incubated for 48 hrs by sulforhodamine B assay relative to control; format: functional; how it was run: as §1
[15] = tested on: M14; experiment: Antiproliferative activity against human M14 cells assessed as cell growth inhibition at 10 uM incubated for 48 hrs by sulforhodamine B assay relative to control; format: functional; how it was run: as §1
[16] = tested on: LOX IMVI; experiment: Antiproliferative activity against human LOX IMVI cells assessed as cell growth inhibition at 10 uM incubated for 48 hrs by sulforhodamine B assay relative to control; format: functional; how it was run: as §1
[17] = tested on: U-251; experiment: Antiproliferative activity against human U-251 cells assessed as cell growth inhibition at 10 uM incubated for 48 hrs by sulforhodamine B assay relative to control; format: functional; how it was run: as §1
[18] = tested on: SF-539; experiment: Antiproliferative activity against human SF-539 cells assessed as cell growth inhibition at 10 uM incubated for 48 hrs by sulforhodamine B assay relative to control; format: functional; how it was run: as §1
[19] = tested on: SF-295; experiment: Antiproliferative activity against human SF-295 cells assessed as cell growth inhibition at 10 uM incubated for 48 hrs by sulforhodamine B assay relative to control; format: functional; how it was run: as §1
[20] = tested on: SF-268; experiment: Antiproliferative activity against human SF-268 cells assessed as cell growth inhibition at 10 uM incubated for 48 hrs by sulforhodamine B assay relative to control; format: functional; how it was run: as §1
[21] = tested on: SW-620; experiment: Antiproliferative activity against human SW620 cells assessed as cell growth inhibition at 10 uM incubated for 48 hrs by sulforhodamine B assay relative to control; format: functional; how it was run: as §1
[22] = tested on: HCT-116; experiment: Antiproliferative activity against human HCT-116 cells assessed as cell growth inhibition at 10 uM incubated for 48 hrs by sulforhodamine B assay relative to control; format: functional
How it was run: (§3)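 NCI-60 one-dose prescreen at 10^-5 M. Cells grown in RPMI 1640 with 5% FBS and 2 mM glutamine, preincubated 24 h, then exposed 48 h at 37 °C. Adherent lines TCA-fixed, SRB-stained, A515 read. Growth percent relative to time-zero and control; negative values mean cell kill.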

[23] = tested on: NCI-H522; experiment: Antiproliferative activity against human NCI-H522 cells assessed as cell growth inhibition at 10 uM incubated for 48 hrs by sulforhodamine B assay relative to control; format: functional; how it was run: as §1
[24] = tested on: NCI-H23; experiment: Antiproliferative activity against human NCI-H23 cells assessed as cell growth inhibition at 10 uM incubated for 48 hrs by sulforhodamine B assay relative to control; format: functional; how it was run: as §1
[25] = tested on: HOP-92; experiment: Antiproliferative activity against human HOP-92 cells assessed as cell growth inhibition at 10 uM incubated for 48 hrs by sulforhodamine B assay relative to control; format: functional; how it was run: as §3
[26] = tested on: EKVX; experiment: Antiproliferative activity against human EKVX cells assessed as cell growth inhibition at 10 uM incubated for 48 hrs by sulforhodamine B assay relative to control; format: functional; how it was run: as §3
[27] = tested on: SR; experiment: Antiproliferative activity against human SR cells assessed as cell growth inhibition at 10 uM incubated for 48 hrs by sulforhodamine B assay relative to control; format: functional; how it was run: as §1
[28] = tested on: RPMI-8226; experiment: Antiproliferative activity against human RPMI-8226 cells assessed as cell growth inhibition at 10 uM incubated for 48 hrs by sulforhodamine B assay relative to control; format: functional; how it was run: as §1
[29] = tested on: MOLT-4; experiment: Antiproliferative activity against human MOLT-4 cells assessed as cell growth inhibition at 10 uM incubated for 48 hrs by sulforhodamine B assay relative to control; format: functional; how it was run: as §1
[30] = tested on: CCRF-CEM; experiment: Antiproliferative activity against human CCRF-CEM cells assessed as cell growth inhibition at 10 uM incubated for 48 hrs by sulforhodamine B assay relative to control; format: functional; how it was run: as §2
[31] = tested on: A498; experiment: Antiproliferative activity against human A498 cells assessed as cell growth inhibition at 10 uM incubated for 48 hrs by sulforhodamine B assay relative to control; format: functional; how it was run: as §2

In the case of CCc1ccc(-c2cn3ccnc3c(-c3ccc4ncn(Cc5ccccc5)c4c3)n2)cc1, the logD at 1.417 h [1] is reported as 1.96, the inhibition at 10 µM [2] is reported as 21.8% and the inhibition at 10 µM [3] is reported as 43.2%. It also gave an inhibition at 10 µM [4] of 58%, an inhibition at 10 µM [5] of 50.4% and an inhibition at 10 µM [6] of 57.9%. For the same compound, the inhibition at 10 µM [7] was 22.5%, the inhibition at 10 µM [8] was 44.7% and the inhibition at 10 µM [9] was 38.1%. It also gave an inhibition at 10 µM [10] of 41.2%, an inhibition at 10 µM [11] of 31.2% and an inhibition at 10 µM [12] of 25%. For the same compound, the inhibition at 10 µM [13] was 47.9%, the inhibition at 10 µM [14] was 14.8% and the inhibition at 10 µM [15] was 36.4%. For the same compound, the inhibition at 10 µM [16] was 50.1%, the inhibition at 10 µM [17] was 46.1% and the inhibition at 10 µM [18] was 21.2%. It also gave an inhibition at 10 µM [19] of 51.2%, an inhibition at 10 µM [20] of 30.5% and an inhibition at 10 µM [21] of 18.8%. The inhibition at 10 µM [22] was 61.2%, the inhibition at 10 µM [23] was 45.9% and the inhibition at 10 µM [24] was 23%. The inhibition at 10 µM [25] was 36.1%, the inhibition at 10 µM [26] was 39.7% and the inhibition at 10 µM [27] was 49.9%. For the same compound, the inhibition at 10 µM [28] was 55.4%, the inhibition at 10 µM [29] was 54.2% and the inhibition at 10 µM [30] was 49.7%.
COc1ccccc1-c1cn2ccnc2c(-c2ccc3ncn(C4CCCCC4)c3c2)n1 gave a logD at 1.417 h [1] of 1.72, an inhibition at 10 µM [2] of 15.8% and an inhibition at 10 µM [3] of 15.9%. The inhibition at 10 µM [4] was 8.4%, the inhibition at 10 µM [5] was 43.1% and the inhibition at 10 µM [6] was 24%. The inhibition at 10 µM [7] was 7.73%, the inhibition at 10 µM [8] was 4.48% and the inhibition at 10 µM [31] was 13.9%. The inhibition at 10 µM [9] was 12.3%, the inhibition at 10 µM [10] was 0.06% and the inhibition at 10 µM [11] was 6.57%. The inhibition at 10 µM [13] was 8.94%, the inhibition at 10 µM [14] was 12.1% and the inhibition at 10 µM [15] was 1.12%. The inhibition at 10 µM [16] was 5.13%, the inhibition at 10 µM [17] was 21% and the inhibition at 10 µM [18] was 8.07%. The inhibition at 10 µM [19] was 9.76%, the inhibition at 10 µM [20] was 8.04% and the inhibition at 10 µM [21] was 3.4%. The inhibition at 10 µM [22] was 28.3%, the inhibition at 10 µM [23] was 22.2% and the inhibition at 10 µM [24] was 2.79%. The inhibition at 10 µM [25] was 47.8%, the inhibition at 10 µM [26] was 13.3% and the inhibition at 10 µM [27] was 26.3%. It also gave an inhibition at 10 µM [28] of 35.9%, an inhibition at 10 µM [29] of 22.4% and an inhibition at 10 µM [30] of 17.4%.
In the case of c1cn2cc(-c3ccc4ncn(C5CCCCC5)c4c3)nc(-c3ccc4ncn(C5CCCCC5)c4c3)c2n1, the logD at 1.417 h [1] is reported as 1.19, the inhibition at 10 µM [2] is reported as 43.3% and the inhibition at 10 µM [3] is reported as 49.2%. For the same compound, the inhibition at 10 µM [4] was 45%, the inhibition at 10 µM [5] was 64.2% and the inhibition at 10 µM [6] was 68.8%. It also gave an inhibition at 10 µM [7] of 42.7%, an inhibition at 10 µM [8] of 45.1% and an inhibition at 10 µM [31] of 26.2%. It also gave an inhibition at 10 µM [9] of 34.3%, an inhibition at 10 µM [10] of 48.8% and an inhibition at 10 µM [11] of 40.4%. For the same compound, the inhibition at 10 µM [12] was 60.8%, the inhibition at 10 µM [13] was 55.7% and the inhibition at 10 µM [14] was 31.7%. The inhibition at 10 µM [15] was 40.6%, the inhibition at 10 µM [16] was 67% and the inhibition at 10 µM [17] was 69%. For the same compound, the inhibition at 10 µM [18] was 16.7%, the inhibition at 10 µM [19] was 44% and the inhibition at 10 µM [20] was 41.7%. For the same compound, the inhibition at 10 µM [21] was 35.6%, the inhibition at 10 µM [22] was 80.2% and the inhibition at 10 µM [23] was 49.4%. It also gave an inhibition at 10 µM [24] of 28.2%, an inhibition at 10 µM [26] of 30.8% and an inhibition at 10 µM [27] of 71.8%. The inhibition at 10 µM [28] was 89.1%, the inhibition at 10 µM [29] was 79.1% and the inhibition at 10 µM [30] was 78.5%.
